Source: ChEMBL document CHEMBL4354826, “Structure-Based Discovery of SD-36 as a Potent, Selective, and Efficacious PROTAC Degrader of STAT3 Protein” (J Med Chem, 2019)
Calls of active or inactive are those of the source. The calls are words filed in the database; no cut-off is given here.

How the values were obtained:
[1] = target: Signal transducer and activator of transcription 3 (Homo sapiens, UniProt P40763); test: Binding affinity to recombinant human His/SUMO-tagged STAT3 (127 to 688 residues) expressed in Escherichia coli Rosetta (DE3) incubated for 1 hr by fluorescence polarization assay
Sequence of Signal transducer and activator of transcription 3 (P40763 whole entry, the tested form may be a part): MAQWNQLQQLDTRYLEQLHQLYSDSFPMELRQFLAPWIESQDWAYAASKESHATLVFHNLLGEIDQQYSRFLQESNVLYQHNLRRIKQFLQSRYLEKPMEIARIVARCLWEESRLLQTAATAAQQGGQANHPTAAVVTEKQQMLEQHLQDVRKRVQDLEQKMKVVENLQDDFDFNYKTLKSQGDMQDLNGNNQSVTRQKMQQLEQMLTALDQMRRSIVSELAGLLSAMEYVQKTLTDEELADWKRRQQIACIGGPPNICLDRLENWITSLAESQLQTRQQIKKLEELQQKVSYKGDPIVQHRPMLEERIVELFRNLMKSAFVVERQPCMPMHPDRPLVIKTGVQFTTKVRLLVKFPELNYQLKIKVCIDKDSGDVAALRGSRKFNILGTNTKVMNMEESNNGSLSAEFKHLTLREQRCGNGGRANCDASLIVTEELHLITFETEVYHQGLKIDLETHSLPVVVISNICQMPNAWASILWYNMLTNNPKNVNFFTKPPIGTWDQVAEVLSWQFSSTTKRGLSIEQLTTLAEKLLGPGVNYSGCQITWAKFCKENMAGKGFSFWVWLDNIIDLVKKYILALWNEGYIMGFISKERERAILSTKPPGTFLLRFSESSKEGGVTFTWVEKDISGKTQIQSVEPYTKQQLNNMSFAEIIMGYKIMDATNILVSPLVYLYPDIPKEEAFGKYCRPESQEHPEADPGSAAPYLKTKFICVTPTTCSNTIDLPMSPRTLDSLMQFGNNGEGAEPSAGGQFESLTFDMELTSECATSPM

[2] = target: T1, Protein cereblon/Signal transducer and activator of transcription 3 (Homo sapiens, UniProt P40763+Q96SW2); test: Protac activity at CRBN/STAT3 in human MOLM16 cells assessed as degradation of STAT3 incubated for 4 hrs by Western blot analysis; type: cell-based
Procedure, shortened: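 Molm-16 cells treated 4 h with serially diluted compound. Lysates immunoblotted (SDS–PAGE, PVDF, 5% blocker/TBST, chemiluminescence) for total STAT3 and pSTAT3 Y705. DC50 taken as the concentration reducing total STAT3 by 50%.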
Target sequence in this assay (P40763 whole entry): as the sequence (P40763 whole entry, the tested form may be a part) above
Target sequence in this assay (Q96SW2 whole entry): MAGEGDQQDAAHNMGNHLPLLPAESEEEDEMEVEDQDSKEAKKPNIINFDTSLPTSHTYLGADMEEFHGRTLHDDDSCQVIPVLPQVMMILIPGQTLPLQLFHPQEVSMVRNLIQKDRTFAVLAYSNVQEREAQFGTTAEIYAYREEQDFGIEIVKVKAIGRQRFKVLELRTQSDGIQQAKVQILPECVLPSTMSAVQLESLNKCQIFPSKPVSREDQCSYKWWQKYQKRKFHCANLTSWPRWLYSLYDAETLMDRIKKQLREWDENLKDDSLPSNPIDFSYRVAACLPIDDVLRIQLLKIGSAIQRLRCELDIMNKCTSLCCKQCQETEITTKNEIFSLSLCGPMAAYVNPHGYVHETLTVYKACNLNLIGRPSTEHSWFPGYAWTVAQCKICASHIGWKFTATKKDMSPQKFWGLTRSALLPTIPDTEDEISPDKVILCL

[3] = target: T1, Protein cereblon/Signal transducer and activator of transcription 3; test: Protac activity at CRBN/STAT3 in human SUDHL1 cells assessed as degradation of STAT3 incubated for 16 hrs by Western blot analysis; type: cell-based
Target sequence in this assay (P40763 whole entry): as the sequence (P40763 whole entry, the tested form may be a part) above
Target sequence in this assay (Q96SW2 whole entry): as the sequence (Q96SW2 whole entry) above

[4] = Antiproliferative activity against human MOLM16 cells assessed as reduction in cell viability incubated for 4 days by cell-titer glo luminescent assay; type: functional, cell-based; conditions: MOLM16, 96 h
Procedure, shortened: (§1)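 Viability assay: cells incubated with serially diluted compounds for 4 days, viability read by CellTiter-Glo luminescence; IC50 from concentration–response.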

SU-DHL-1 = test: Antiproliferative activity against human SUDHL1 cells assessed as reduction in cell viability incubated for 4 days by cell-titer glo luminescent assay; type: functional, cell-based; conditions: SU-DHL-1, 96 h; procedure, shortened: as §1
[5] = target: Protein cereblon/Signal transducer and activator of transcription 2 (Homo sapiens) (UniProt Q96SW2+P52630); test: Protac activity at CRBN/STAT2 in human MOLM16 cells assessed as degradation of STAT2 at 0.01 to 10 uM incubated for 4 hrs by Western blot analysis; type: cell-based
Sequence of Protein cereblon/Signal transducer and activator of transcription 2 (Homo sapiens) (P52630 whole entry, looked up): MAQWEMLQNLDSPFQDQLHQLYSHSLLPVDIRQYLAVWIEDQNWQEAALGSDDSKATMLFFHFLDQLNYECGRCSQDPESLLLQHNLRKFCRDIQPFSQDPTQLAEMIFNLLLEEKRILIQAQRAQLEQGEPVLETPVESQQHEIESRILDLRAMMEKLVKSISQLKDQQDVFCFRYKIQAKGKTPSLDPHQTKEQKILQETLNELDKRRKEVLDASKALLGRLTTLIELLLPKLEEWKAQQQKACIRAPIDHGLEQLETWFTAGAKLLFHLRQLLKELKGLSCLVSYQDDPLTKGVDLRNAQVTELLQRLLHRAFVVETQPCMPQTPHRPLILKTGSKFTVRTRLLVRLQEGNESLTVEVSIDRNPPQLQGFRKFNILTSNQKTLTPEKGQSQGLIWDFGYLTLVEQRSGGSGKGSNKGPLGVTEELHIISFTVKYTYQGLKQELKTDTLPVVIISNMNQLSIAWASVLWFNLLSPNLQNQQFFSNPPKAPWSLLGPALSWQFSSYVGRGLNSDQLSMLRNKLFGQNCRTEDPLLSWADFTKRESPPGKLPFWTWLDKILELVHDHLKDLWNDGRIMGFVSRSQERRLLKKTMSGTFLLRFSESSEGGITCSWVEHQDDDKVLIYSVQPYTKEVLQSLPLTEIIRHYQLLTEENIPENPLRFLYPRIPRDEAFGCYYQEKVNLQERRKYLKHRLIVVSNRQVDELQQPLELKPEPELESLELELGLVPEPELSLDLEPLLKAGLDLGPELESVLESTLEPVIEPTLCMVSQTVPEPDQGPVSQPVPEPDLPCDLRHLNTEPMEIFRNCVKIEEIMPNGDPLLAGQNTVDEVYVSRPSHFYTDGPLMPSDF
Sequence of Protein cereblon/Signal transducer and activator of transcription 2 (Homo sapiens) (Q96SW2 whole entry, looked up): as the sequence (Q96SW2 whole entry) above
Procedure, shortened: (§2)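 Molm-16 cells treated 4 h with test compound at 0.01–10 μM, or control compounds at 10 μM. Lysates separated by SDS–PAGE, transferred to PVDF, blocked 1 h in 5% blocker/TBST, probed for each STAT protein, and detected by chemiluminescence.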

[6] = target: T2, Protein cereblon/Signal transducer and activator of transcription 4 (Homo sapiens) (UniProt Q96SW2+Q14765); test: Protac activity at CRBN/STAT4 in human MOLM16 cells assessed as degradation of STAT4 at 0.01 to 10 uM incubated for 4 hrs by Western blot analysis; type: cell-based; procedure, shortened: as §2
T2 sequence (Q14765 whole entry, looked up): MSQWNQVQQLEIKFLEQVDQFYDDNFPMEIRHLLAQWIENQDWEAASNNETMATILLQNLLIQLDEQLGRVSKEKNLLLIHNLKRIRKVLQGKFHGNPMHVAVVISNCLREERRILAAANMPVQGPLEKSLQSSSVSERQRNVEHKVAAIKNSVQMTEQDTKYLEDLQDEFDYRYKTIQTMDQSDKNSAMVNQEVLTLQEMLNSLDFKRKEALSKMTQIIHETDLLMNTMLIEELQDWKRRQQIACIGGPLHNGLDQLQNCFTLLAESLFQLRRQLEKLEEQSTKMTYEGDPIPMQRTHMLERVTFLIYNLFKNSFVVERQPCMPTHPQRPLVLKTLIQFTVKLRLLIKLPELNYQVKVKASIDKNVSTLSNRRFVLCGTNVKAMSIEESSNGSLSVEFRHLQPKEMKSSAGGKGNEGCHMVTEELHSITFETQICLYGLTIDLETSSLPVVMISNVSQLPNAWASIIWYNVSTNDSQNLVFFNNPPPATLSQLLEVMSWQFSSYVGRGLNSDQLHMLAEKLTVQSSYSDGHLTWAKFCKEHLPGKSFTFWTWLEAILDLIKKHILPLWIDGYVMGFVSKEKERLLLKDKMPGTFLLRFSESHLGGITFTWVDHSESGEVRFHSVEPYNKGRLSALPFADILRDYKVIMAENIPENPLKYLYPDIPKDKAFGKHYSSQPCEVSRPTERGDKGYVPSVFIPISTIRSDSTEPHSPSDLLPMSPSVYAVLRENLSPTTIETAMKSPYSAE
T2 sequence (Q96SW2 whole entry, looked up): as the sequence (Q96SW2 whole entry) above

[7] = target: Protein cereblon/Signal transducer and activator of transcription 6 (Homo sapiens) (UniProt P42226+Q96SW2); test: Protac activity at CRBN/STAT6 in human MOLM16 cells assessed as degradation of STAT6 at 0.01 to 10 uM incubated for 4 hrs by Western blot analysis; type: cell-based; procedure, shortened: as §2
[8] = target: T1, Protein cereblon/Signal transducer and activator of transcription 3; test: Protac activity at CRBN/STAT3 in human SUDHL1 cells assessed as degradation of STAT3 at 0.01 to 10 uM incubated for 18 hrs by Western blot analysis; type: cell-based
Procedure, shortened: (§3)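 SU-DHL-1 cells treated 18 h with test compound at 0.01–10 μM, or control compounds at 10 μM. Lysates separated by SDS–PAGE, transferred to PVDF, blocked 1 h in 5% blocker/TBST, probed for each STAT protein, and detected by chemiluminescence.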
Target sequence in this assay (P40763 2-770 limits assumed): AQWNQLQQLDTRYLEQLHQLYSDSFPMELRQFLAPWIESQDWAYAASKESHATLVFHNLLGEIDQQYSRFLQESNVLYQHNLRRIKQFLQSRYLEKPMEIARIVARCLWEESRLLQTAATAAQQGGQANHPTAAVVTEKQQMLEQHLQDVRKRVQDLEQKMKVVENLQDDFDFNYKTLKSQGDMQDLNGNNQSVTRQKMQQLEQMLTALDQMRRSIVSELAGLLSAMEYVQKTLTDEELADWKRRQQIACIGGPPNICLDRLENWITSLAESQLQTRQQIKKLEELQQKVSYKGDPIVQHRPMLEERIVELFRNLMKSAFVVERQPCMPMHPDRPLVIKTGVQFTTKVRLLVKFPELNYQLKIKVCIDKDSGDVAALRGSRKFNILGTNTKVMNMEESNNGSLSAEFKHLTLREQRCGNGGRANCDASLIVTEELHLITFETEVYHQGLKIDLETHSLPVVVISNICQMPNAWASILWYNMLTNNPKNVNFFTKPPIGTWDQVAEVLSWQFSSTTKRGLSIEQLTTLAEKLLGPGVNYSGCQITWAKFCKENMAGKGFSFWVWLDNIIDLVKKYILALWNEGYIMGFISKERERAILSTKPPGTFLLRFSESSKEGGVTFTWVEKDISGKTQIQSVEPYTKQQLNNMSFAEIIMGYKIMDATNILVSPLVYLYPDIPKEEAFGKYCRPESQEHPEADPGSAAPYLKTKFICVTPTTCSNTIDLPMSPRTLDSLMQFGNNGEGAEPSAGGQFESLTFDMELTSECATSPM
Target sequence in this assay (Q96SW2 whole entry partner): as the sequence (Q96SW2 whole entry) above

[9] = target: T2, Protein cereblon/Signal transducer and activator of transcription 4 (Homo sapiens); test: Protac activity at CRBN/STAT4 in human SUDHL1 cells assessed as degradation of STAT4 at 0.01 to 10 uM incubated for 18 hrs by Western blot analysis; type: cell-based; procedure, shortened: as §3
[10] = target: Protein cereblon/Signal transducer and activator of transcription 5A (Homo sapiens) (UniProt P42229+Q96SW2); test: Protac activity at CRBN/STAT5A in human SUDHL1 cells assessed as degradation of STAT5A at 0.01 to 10 uM incubated for 18 hrs by Western blot analysis; type: cell-based; procedure, shortened: as §3
Sequence of Protein cereblon/Signal transducer and activator of transcription 5A (Homo sapiens) (P42229 whole entry, looked up): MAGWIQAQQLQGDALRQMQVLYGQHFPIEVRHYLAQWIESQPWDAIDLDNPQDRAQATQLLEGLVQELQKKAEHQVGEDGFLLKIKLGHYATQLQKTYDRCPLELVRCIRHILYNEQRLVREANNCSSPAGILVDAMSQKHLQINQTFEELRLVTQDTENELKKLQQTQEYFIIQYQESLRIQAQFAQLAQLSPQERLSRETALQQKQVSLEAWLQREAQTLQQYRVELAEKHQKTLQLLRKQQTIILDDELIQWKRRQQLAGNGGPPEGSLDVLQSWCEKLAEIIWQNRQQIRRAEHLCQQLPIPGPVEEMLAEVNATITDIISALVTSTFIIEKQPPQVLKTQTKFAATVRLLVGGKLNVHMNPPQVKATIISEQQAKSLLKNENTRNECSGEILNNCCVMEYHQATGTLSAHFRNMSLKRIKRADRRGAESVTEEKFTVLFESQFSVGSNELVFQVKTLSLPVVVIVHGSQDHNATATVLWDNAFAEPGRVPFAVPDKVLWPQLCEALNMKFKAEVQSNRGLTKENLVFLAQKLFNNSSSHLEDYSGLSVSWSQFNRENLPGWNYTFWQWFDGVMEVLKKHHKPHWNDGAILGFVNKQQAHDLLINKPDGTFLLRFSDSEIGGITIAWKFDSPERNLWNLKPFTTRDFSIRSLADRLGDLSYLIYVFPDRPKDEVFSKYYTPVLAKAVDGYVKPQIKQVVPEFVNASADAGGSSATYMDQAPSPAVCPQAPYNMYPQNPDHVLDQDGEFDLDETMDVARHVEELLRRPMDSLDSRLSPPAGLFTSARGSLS
Sequence of Protein cereblon/Signal transducer and activator of transcription 5A (Homo sapiens) (Q96SW2 whole entry, looked up): as the sequence (Q96SW2 whole entry) above

[11] = target: Protein cereblon/Signal transducer and activator of transcription 5B (Homo sapiens) (UniProt P51692+Q96SW2); test: Protac activity at CRBN/STAT5B in human SUDHL1 cells assessed as degradation of STAT5B at 0.01 to 10 uM incubated for 18 hrs by Western blot analysis; type: cell-based; procedure, shortened: as §3
Homo sapiens [12] = species: Homo sapiens; test: Selectivity index, ratio of protac activity at CRBN/STAT1 in human MOLM16 cells to protac activity at CRBN/STAT3 in human MOLM16 cells; type: cell-based
Procedure, shortened: (§4)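 Molm-16 cells treated 4 h with compound at 0.01–10 μM, or controls at 10 μM. Western blot of lysates: SDS–PAGE, PVDF, 1 h block in 5% blocker/TBST, primary and secondary antibodies, chemiluminescent detection. STAT1, -2, -4, -5A/B and -6 levels read against STAT3 to give degradation selectivity.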

Homo sapiens [13] = species: Homo sapiens; test: Selectivity index, ratio of protac activity at CRBN/STAT2 in human MOLM16 cells to protac activity at CRBN/STAT3 in human MOLM16 cells; type: cell-based; procedure, shortened: as §4
Homo sapiens [14] = species: Homo sapiens; test: Selectivity index, ratio of protac activity at CRBN/STAT4 in human MOLM16 cells to protac activity at CRBN/STAT3 in human MOLM16 cells; type: cell-based; procedure, shortened: as §4
Homo sapiens [15] = species: Homo sapiens; test: Selectivity index, ratio of protac activity at CRBN/STAT5A in human MOLM16 cells to protac activity at CRBN/STAT3 in human MOLM16 cells; type: cell-based; procedure, shortened: as §4
Homo sapiens [16] = species: Homo sapiens; test: Selectivity index, ratio of protac activity at CRBN/STAT5B in human MOLM16 cells to protac activity at CRBN/STAT3 in human MOLM16 cells; type: cell-based; procedure, shortened: as §4
Homo sapiens [17] = species: Homo sapiens; test: Selectivity index, ratio of protac activity at CRBN/STAT6 in human MOLM16 cells to protac activity at CRBN/STAT3 in human MOLM16 cells; type: cell-based; procedure, shortened: as §4
Homo sapiens [18] = species: Homo sapiens; test: Selectivity index, ratio of protac activity at CRBN/STAT1 in human SUDHL1 cells to protac activity at CRBN/STAT3 in human SUDHL1 cells; type: cell-based
Procedure, shortened: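 SU-DHL-1 cells treated 18 h with compound at 0.01–10 μM, or controls at 10 μM. Immunoblotting used SDS–PAGE, PVDF transfer, 1 h block in 5% blocker/TBST, primary and secondary antibodies and chemiluminescence. Levels of other STAT family members compared with STAT3 to express degradation selectivity.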

Mus musculus [19] = test: In vivo degradation of STAT3 in SCID mouse xenografted with MOLM-16 cells at 50 mg/kg, iv measured upto 1 hr by Western blot analysis relative to control; type: functional
Procedure, shortened: (§5)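 SCID mice bearing subcutaneous Molm-16 tumors (3 × 10^6 cells in Matrigel; treated at ~150 mm3) given a single intravenous dose in 10% PEG400 + 90% PBS, or vehicle. Tumors harvested at time points. Lysates immunoblotted for total STAT3 and pSTAT3 Y705, compared with vehicle control.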

Mus musculus [20] = test: In vivo degradation of phosphorylated STAT3 Y705 in SCID mouse xenografted with MOLM-16 cells at 50 mg/kg, iv measured upto 1 hr by Western blot analysis relative to control; type: functional; procedure, shortened: as §5
Mus musculus [21] = test: In vivo degradation of phosphorylated STAT3 Y705 in SCID mouse xenografted with MOLM-16 cells at 50 mg/kg, iv measured upto 72 hrs by Western blot analysis relative to control; type: functional; procedure, shortened: as §5

## NC(=O)CC[C@H](NC(=O)[C@@H]1CC[C@@H]2CCN(C(=O)CCCCCC#Cc3cccc4c3CN(C3CCC(=O)NC3=O)C4=O)C[C@H](NC(=O)c3cc4cc(C(F)(F)P(=O)(O)O)ccc4[nH]3)C(=O)N21)C(=O)NC(c1ccccc1)c1ccccc1 (some centres not stated)
[1]
  Kd: 44 nM
[2]
  DC50: 60 nM
[3]
  DC50: 28 nM
[4]
  IC50: 13 nM
SU-DHL-1
  IC50: 610 nM
[5]
  Activity: inactive
[6]
  Activity: inactive
[7]
  Activity: inactive
[8]
  Activity: Active
[9]
  Activity: inactive
[10]
  Activity: inactive
[11]
  Activity: inactive
Homo sapiens [12]
  Ratio: > 100
Homo sapiens [13]
  Ratio: > 100
Homo sapiens [14]
  Ratio: > 100
Homo sapiens [15]
  Ratio: > 100
Homo sapiens [16]
  Ratio: > 100
Homo sapiens [17]
  Ratio: > 100
Homo sapiens [18]
  Ratio: > 100
Mus musculus [19]
  Activity: >95%
Mus musculus [20]
  Activity: >90%
Mus musculus [21]
  Activity: >90%
